According to publication PMC8853157 (Medicinal Chemistry Research, 2022):
pIC50: −log10 of the molar value. “Also recorded” adds a separate entry of the source.

Tests used:
LFA-1/ICAM-1 [1] = target: LFA-1/ICAM-1 (Homo sapiens, UniProt P20701); assay: Jurkat T-cell adhesion assay; assay type: cell-based; conditions: for LFA-1/ICAM-1 antagonist activity in words / IC50 level in words: Jurkat T-cell adhesion assay; for LFA-1/ICAM-1 antagonist activity in words: compared with Lifitegrast
Outline: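 Jurkat E6-1 cells (RPMI 1640, 5% FBS, 37 °C, 5% CO2) labeled with 8 μM BCECF for 15 min at room temperature. Cells (5 × 10^5/well) preincubated with compound for 30 min at 37 °C, then settled 1 h at 37 °C on recombinant human ICAM-1–Fc-coated wells. Titration 10−10–10−4 M in triplicate lanes. Non-adherent cells washed off; adherent-cell fluorescence read; IC50 by four-parameter logistic regression.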

dry eye mice model [2] = assay: Goblet cell density; assay type: in vivo, C57/BL6 mice; conditions: 14 days, vs dry eye model group
Outline: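 Dry eye was induced in female C57/BL6 mice (6–8 weeks, n = 5/group) by RH 15, 2 m/s airflow, 21–23 °C and s.c. scopolamine hydrobromide (0.5 mg/0.2 ml) three times daily for 14 days. Eye drops (5 µL) went to both eyes twice daily. Central frozen sections (6 µm) were PAS-stained, and goblet cells per mm were counted by image analysis. Mean ± SEM, 10 eyes/group.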

dry eye mice model [3] = assay: Dry eye mice model, overall effect; assay type: in vivo, C57/BL6 mice; conditions: 5% vs 7% (W/V) compound 1b, topical
Outline: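 Female C57/BL6 mice (6–8 weeks, n = 5/group) were kept at RH 15, airflow 2 m/s and 21–23 °C for 14 days, with s.c. scopolamine hydrobromide (0.5 mg/0.2 ml) three times daily. Test compound (5% or 7% W/V) was given as 5 µL drops to both eyes twice daily. Read-outs were fluorescein score summed over five corneal regions, PAS goblet density and TUNEL; 10 eyes/group.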

dry eye mice model [4] = assay: TUNEL staining of corneal epithelium in dry eye mice model; assay type: in vivo, C57/BL6 mice; conditions: for TUNEL positive (Cy3 labeled) cells in cornea, apoptosis: 14 days, vs dry eye model group
Outline: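 Female C57/BL6 mice, 6–8 weeks, n=5/group. Dry eye induced over 14 days. Both eyes received 5 µL drops twice daily: test compound 5% or 7% W/V, vehicle, or 5% reference antagonist. Eyes then excised, OCT-embedded and cut into 6 µm frozen central sagittal sections. Sections TUNEL/DAPI-stained. TUNEL-positive cells counted in the central 200 µm corneal epithelial field at ×400. n=10 eyes/group; mean ± SEM.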

LFA-1/ICAM-1 [5] = conditions: read-out: previously reported IC50; HUT 78T cells; cited from earlier work

LFA-1/ICAM-1 (Homo sapiens, UniProt P20701), sequence (P20701 26-1170): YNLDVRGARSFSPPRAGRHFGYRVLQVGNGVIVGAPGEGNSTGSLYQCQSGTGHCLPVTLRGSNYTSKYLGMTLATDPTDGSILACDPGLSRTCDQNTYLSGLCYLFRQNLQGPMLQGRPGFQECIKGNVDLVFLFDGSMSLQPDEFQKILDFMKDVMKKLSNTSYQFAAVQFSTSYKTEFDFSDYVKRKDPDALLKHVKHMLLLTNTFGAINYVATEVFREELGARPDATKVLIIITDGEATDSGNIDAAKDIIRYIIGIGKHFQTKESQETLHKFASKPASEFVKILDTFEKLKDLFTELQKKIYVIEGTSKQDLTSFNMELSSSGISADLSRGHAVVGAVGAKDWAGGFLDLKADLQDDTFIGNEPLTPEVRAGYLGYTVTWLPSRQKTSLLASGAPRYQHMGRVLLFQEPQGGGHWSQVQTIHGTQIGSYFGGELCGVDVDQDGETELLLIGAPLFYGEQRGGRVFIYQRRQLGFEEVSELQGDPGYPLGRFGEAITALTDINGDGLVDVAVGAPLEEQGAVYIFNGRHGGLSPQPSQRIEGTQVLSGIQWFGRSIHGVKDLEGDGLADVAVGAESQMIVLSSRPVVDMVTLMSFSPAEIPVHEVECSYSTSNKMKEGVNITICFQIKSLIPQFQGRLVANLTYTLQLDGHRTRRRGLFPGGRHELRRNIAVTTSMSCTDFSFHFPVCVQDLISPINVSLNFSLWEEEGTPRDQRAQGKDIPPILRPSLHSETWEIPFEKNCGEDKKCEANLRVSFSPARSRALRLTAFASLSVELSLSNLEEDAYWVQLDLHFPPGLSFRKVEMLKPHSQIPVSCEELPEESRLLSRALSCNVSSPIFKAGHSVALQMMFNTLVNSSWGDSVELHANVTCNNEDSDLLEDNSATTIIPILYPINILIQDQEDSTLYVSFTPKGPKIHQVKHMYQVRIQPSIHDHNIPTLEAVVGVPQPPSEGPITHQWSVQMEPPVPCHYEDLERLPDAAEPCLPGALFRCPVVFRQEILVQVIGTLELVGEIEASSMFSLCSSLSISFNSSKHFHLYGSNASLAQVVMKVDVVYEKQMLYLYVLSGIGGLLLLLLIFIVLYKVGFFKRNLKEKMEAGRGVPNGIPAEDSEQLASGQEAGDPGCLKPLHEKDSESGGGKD
LFA-1/ICAM-1 (Homo sapiens, UniProt P20701), sequence (P05107 23-769 partner): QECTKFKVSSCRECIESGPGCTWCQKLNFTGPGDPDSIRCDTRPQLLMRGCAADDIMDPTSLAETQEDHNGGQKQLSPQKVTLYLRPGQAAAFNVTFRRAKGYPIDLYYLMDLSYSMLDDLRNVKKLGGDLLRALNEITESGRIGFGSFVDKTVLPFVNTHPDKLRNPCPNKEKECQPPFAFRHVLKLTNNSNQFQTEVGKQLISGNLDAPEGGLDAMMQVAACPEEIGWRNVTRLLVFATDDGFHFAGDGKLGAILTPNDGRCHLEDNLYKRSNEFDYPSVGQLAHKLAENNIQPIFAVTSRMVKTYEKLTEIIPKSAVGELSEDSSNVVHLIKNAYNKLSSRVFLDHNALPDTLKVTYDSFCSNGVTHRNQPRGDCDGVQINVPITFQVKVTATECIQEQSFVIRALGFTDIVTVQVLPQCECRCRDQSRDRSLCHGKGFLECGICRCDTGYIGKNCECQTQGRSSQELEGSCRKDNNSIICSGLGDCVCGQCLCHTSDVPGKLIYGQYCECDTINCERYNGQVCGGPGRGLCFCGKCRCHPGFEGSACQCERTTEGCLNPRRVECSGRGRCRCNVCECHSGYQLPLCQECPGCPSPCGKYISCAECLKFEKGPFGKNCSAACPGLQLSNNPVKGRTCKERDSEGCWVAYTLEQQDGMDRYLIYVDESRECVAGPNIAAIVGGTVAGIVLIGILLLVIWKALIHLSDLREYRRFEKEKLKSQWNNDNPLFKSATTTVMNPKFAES

| SMILES | IC50 level in words (LFA-1/ICAM-1 [1]) | LFA-1/ICAM-1 antagonist activity in words (LFA-1/ICAM-1 [1]) | further results |
| --- | --- | --- | --- |
| CS(=O)(=O)c1cccc(C[C@H](NC(=O)c2c(Cl)cc3c(c2Cl)CCN(S(=O)(=O)c2ccc4ccoc4c2)C3)C(=O)O)c1 [Compound 1a, (S)-2-(2-(Benzofuran-6-ylsulfonyl)-5,7-dichloro-1,2,3,4-tetrahydroisoquinoline-6-carboxamido)-3-(3-(methylsulfonyl)phenyl)propanoic acid] | – | decreased LFA-1/ICAM-1 antagonist activity obviously | – |
| C#Cc1cccc(C(=O)N2CCc3c(cc(Cl)c(C(=O)N[C@@H](Cc4cccc(S(C)(=O)=O)c4)C(=O)O)c3Cl)C2)c1 [Compound 1e, (S)-2-(2-(3-Ethynylbenzoyl)-5,7-dichloro-1,2,3,4-tetrahydroisoquinoline-6-carboxamido)-3-(3-(methylsulfonyl)phenyl)propanoic acid] | – | decreased LFA-1/ICAM-1 antagonist activity obviously | – |
| CS(=O)(=O)c1cccc(C[C@H](NC(=O)c2c(Cl)cc3c(c2Cl)CCN(C(=O)NCc2ccc4ccoc4c2)C3)C(=O)O)c1 [Compound 1b, (S)-2-(2-((Benzofuran-6-ylmethyl)carbamoyl)-5,7-dichloro-1,2,3,4-tetrahydroisoquinoline-6-carboxamido)-3-(3-(methylsulfonyl)phenyl)propanoic acid] | – | certain LFA-1/ICAM-1 antagonist activity | density of goblet cells on conjunctival epithelium (dry eye mice model [2]; 5% (W/V) compound 1b): significantly increased the density of goblet cells; also recorded: significantly increased goblet cell density; density of goblet cells on conjunctival epithelium (dry eye mice model [2]; 7% (W/V) compound 1b): significantly increased the density of goblet cells; also recorded: significantly increased goblet cell density; difference in effect between the two concentrations (dry eye mice model [3]): no statistical difference in the effect between 5% and 7%; TUNEL positive (Cy3 labeled) cells in cornea, apoptosis (dry eye mice model [4]; 5% (W/V) compound 1b): markedly decreased; also recorded: protective effect on apoptosis of ocular surface cells; anti-apoptotic effect compared with Lifitegrast treatment group (dry eye mice model [4]; 5% or 7% compound 1b vs 5% Lifitegrast): weaker than that of Lifitegrast; TUNEL positive (Cy3 labeled) cells in cornea, apoptosis (dry eye mice model [4]; 7% (W/V) compound 1b): markedly decreased; also recorded: protective effect on apoptosis of ocular surface cells |
| CS(=O)(=O)c1cccc(C[C@H](NC(=O)c2c(Cl)cc3c(c2Cl)CCN(C(=O)c2ccc4ccoc4c2)C3)C(=O)O)c1 [Lifitegrast, reference compound] | – | – | pIC50 (LFA-1/ICAM-1 [5]): 8.05; pIC50 (LFA-1/ICAM-1 [1]; IC50, Jurkat T-cell adhesion assay, text and Fig. 3): ~7.98 |
| CS(=O)(=O)c1cccc(C[C@H](NC(=O)c2c(Cl)cc3c(c2Cl)CCN(C(=O)Cc2ccc4occc4c2)C3)C(=O)O)c1 [Compound 1c, (S)-2-(2-(2-(Benzofuran-5-yl)acetyl)-5,7-dichloro-1,2,3,4-tetrahydroisoquinoline-6-carboxamido)-3-(3-(methylsulfonyl)phenyl)propanoic acid] | several micromol levels | certain LFA-1/ICAM-1 antagonist activity | – |
| CS(=O)(=O)c1cccc(C[C@H](NC(=O)c2c(Cl)cc3c(c2Cl)CCN(C(=O)c2ccc4ncnn4c2)C3)C(=O)O)c1 [Compound 1d, (S)-2-(2-([1,2,4]Triazolo[1,5-a]pyridine-6-carbonyl)-5,7-dichloro-1,2,3,4-tetrahydroisoquinoline-6-carboxamido)-3-(3-(methylsulfonyl)phenyl)propanoic acid] | – | decreased LFA-1/ICAM-1 antagonist activity obviously | – |
| O=C(NC(Cc1ccc2c(c1)S(=O)(=O)CC2)C(=O)O)c1c(Cl)cc2c(c1Cl)CCN(C(=O)c1ccc3ccoc3c1)C2 (centres unmarked) [Compound 1g, 2-(2-(Benzofuran-6-carbonyl)-5,7-dichloro-1,2,3,4-tetrahydroisoquinoline-6-carboxamido)-3-(1,1-dioxido-2,3-dihydrobenzo[b]thiophen-6-yl)propanoic acid] | – | loss of activity | – |

More lines, main results first:

| IC50 level in words (LFA-1/ICAM-1 [1]) | SMILES | LFA-1/ICAM-1 antagonist activity in words (LFA-1/ICAM-1 [1]) | further results |
| --- | --- | --- | --- |
| several micromol levels | O=C1CCc2ccc(CC(NC(=O)c3c(Cl)cc4c(c3Cl)CCN(C(=O)c3ccc5ccoc5c3)C4)C(=O)O)cc2N1 (centres unmarked) [Compound 1h, 2-(2-(Benzofuran-6-carbonyl)-5,7-dichloro-1,2,3,4-tetrahydroisoquinoline-6-carboxamido)-3-(2-oxo-1,2,3,4-tetrahydroquinolin-7-yl)propanoic acid] | – | – |
| several micromol levels | O=C(NC(Cc1ccc2ncccc2c1)C(=O)O)c1c(Cl)cc2c(c1Cl)CCN(C(=O)c1ccc3ccoc3c1)C2 (centres unmarked) [Compound 1f, 2-(2-(Benzofuran-6-carbonyl)-5,7-dichloro-1,2,3,4-tetrahydroisoquinoline-6-carboxamido)-3-(quinolin-6-yl)propanoic acid] | – | – |
